Calls of active or inactive are those of the source. No cut-off for these calls is given here.
Assays:
[1] = system: MCF7; test: Cytotoxicity against human MCF7 cells after 48 hrs by SRB assay; type: functional, cell-based; settings: MCF7, 48 h
Summary of the method: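 Nanoassemblies diluted in culture medium and added at various concentrations for 48 h at 37°C/5% CO₂. Survival % vs untreated control; run thrice in triplicate; IC50 from dose–effect curves.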

[2] = system: MCF7; test: Cytotoxicity against human MCF7 cells in presence of 10 mM DTT after 48 hrs by SRB assay; type: functional, cell-based; settings: MCF7, 48 h
[3] = system: A549; test: Cytotoxicity against human A549 cells after 48 hrs by SRB assay; type: functional, cell-based; settings: A549, 48 h
[4] = Stability of the compound assessed as compound mean nano particles size diluted with water at 2 mg/ml measured after 3 months at 5 degC by quasi-elastic light scattering method; type: physicochemical; settings: buffer, 2191.5 h
Summary of the method: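 Nanoassemblies made by nanoprecipitation in water as 2 mg/mL dispersions, stored at 5°C. Size checked after three months on samples diluted with water, by light scattering.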

[5] = Stability in human serum at 37 degC assessed as ratio of HPLC area of peaks corresponding to intact compound at time zero at 2 mg/ml measured after 48 hrs; type: ADME, cell-free; settings: read-out: Stability
[6] = Stability of the compound in water assessed as compound mean nano particles size at 2 mg/ml by quasi-elastic light scattering method; type: physicochemical; settings: buffer
Summary of the method: (§1)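 Nanoassemblies formed by solvent displacement into water, 10 mM buffers (citrate or acetate pH 4.5, phosphate pH 7.5, borate or carbonate pH 10.2) or 100 mM NaCl, final 2 mg/mL. Mean diameter by quasi-elastic light scattering at 90° and 25°C, on samples diluted 1:20 in water; each value the average of five measurements.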

[7] = Stability of the compound in pH 4.5 citrate buffer assessed as compound mean nano particles size at 2 mg/ml by quasi-elastic light scattering method; type: physicochemical; summary of the method: as §1
[8] = Stability of the compound in pH 4.5 acetate buffer assessed as compound mean nano particles size at 2 mg/ml by quasi-elastic light scattering method; type: physicochemical; summary of the method: as §1
[9] = Stability of the compound in pH 7.5 phosphate buffer assessed as compound mean nano particles size at 2 mg/ml by quasi-elastic light scattering method; type: physicochemical; summary of the method: as §1
[10] = Stability of the compound in pH 10.2 borate buffer assessed as compound mean nano particles size at 2 mg/ml by quasi-elastic light scattering method; type: physicochemical; summary of the method: as §1
[11] = Stability of the compound in pH 10.2 carbonate buffer assessed as compound mean nano particles size at 2 mg/ml by quasi-elastic light scattering method; type: physicochemical; summary of the method: as §1
[12] = Stability of the compound in presence of 100 mM NaCl assessed as compound mean nano particles size at 2 mg/ml by quasi-elastic light scattering method; type: physicochemical; summary of the method: as §1
[13] = Stability in pH 9 borate buffer; type: physicochemical
[14] = system: A549; test: Inhibition of microtubule bundle formation in human A549 cells assessed as cell shrinking at 200 ug/mL incubated for 1 hr by alpha-tubulin staining based fluorescence microscopy
Summary of the method: (§2)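 A549 cells seeded on glass coverslips at 50000 cells/ml, grown 24 h, then exposed 1 h to 200 µg/ml conjugate or parent drug. Fixed and permeabilized in methanol at -20°C for 6 min, blocked in PBS + 5% BSA, stained with anti-α-tubulin (1:500, 1 h, 37°C), Alexa568 secondary and DAPI nuclei, then imaged by fluorescence microscopy at 63x.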

[15] = system: A549; test: Inhibition of microtubule bundle formation in human A549 cells assessed as cell detachment at 200 ug/mL incubated for 1 hr by alpha-tubulin staining based fluorescence microscopy; summary of the method: as §2
[16] = system: A549; test: Binding affinity to microtubule in human A549 cells at 200 ug/mL incubated for 1 hr by alpha-tubulin staining based fluorescence microscopy; type: cell-based; summary of the method: as §2
[17] = system: A549; test: Induction of microtubule bundling in human A549 cells at 200 ug/mL incubated for 1 hr by alpha-tubulin staining based fluorescence microscopy; type: cell-based
Summary of the method: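 A549 cells grown in E-MEM with 10% FBS, 2 mM L-glutamine, penicillin and non-essential amino acids at 37°C, 5% CO2. Seeded at 50000 cells/ml on glass coverslips, exposed after 24 h. Then fixed and permeabilized in methanol at -20°C for 6 min and blocked in PBS+5% BSA. Stained with anti-α-tubulin (1:500), Alexa568 secondary and DAPI, and imaged by fluorescence microscopy.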

## CC[C@@]1(O)C(=O)OCc2c1cc1n(c2=O)Cc2cc3ccccc3nc2-1 [CAMPTOTHECIN]
[1]
  IC50: 0.0005 µM
[2]
  IC50: 0.003 µM
[3]
  IC50: 1.3 µM

## CC(C)=CCC/C(C)=C/CC/C(C)=C/CC/C=C(\C)CC/C=C(\C)CCCOC(=O)CCCCCCCCC(=O)O[C@H]1[C@@H](C)CCC[C@H]2O[C@H]2C[C@@H](/C(C)=C/c2csc(C)n2)OC(=O)C[C@H](O)C(C)(C)C(=O)[C@@H]1C
[4]
  Stability: 142.9 nm
[5]
  remaining at 48 h, 2 mg/ml: 70%
[6]
  Stability: 125.3 nm
[7]
  Stability: 203.2 nm
[8]
  Stability: 206 nm
[9]
  Stability: 212.9 nm
[10]
  Stability: 351.1 nm
[11]
  Stability: 312.2 nm
[12]
  Stability: 502.4 nm
[13]
  Stability: Stable
[1]
  IC50: 40.2 µM
[2]
  IC50: 45.1 µM

## COc1cc([C@@H]2c3cc4c(cc3[C@H](OC(=O)CCCSSCCCC(=O)OCCC/C(C)=C/CC/C(C)=C/CC/C=C(\C)CC/C=C(\C)CCC=C(C)C)[C@H]3COC(=O)[C@H]23)OCO4)cc(OC)c1OC
[4]
  Stability: 215.3 nm
[5]
  remaining at 48 h, 2 mg/ml: 52%
[6]
  Stability: 185.9 nm
[7]
  Stability: 428.3 nm
[8]
  Stability: 275.9 nm
[9]
  Stability: 201.5 nm
[10]
  Stability: 202.3 nm
[11]
  Stability: 242.9 nm
[12]
  Stability: 676 nm
[14]
  inhibition: Active
[15]
  inhibition: Active
[1]
  IC50: 0.4 µM
[2]
  IC50: 0.06 µM
[3]
  IC50: 7.64 µM

## CC(=O)O[C@H]1C(=O)[C@@]2(C)[C@H]([C@H](OC(=O)c3ccccc3)[C@]3(O)C[C@H](OC(=O)[C@H](OC(=O)CCCSSCCCC(=O)OCCC/C(C)=C/CC/C(C)=C/CC/C=C(\C)CC/C=C(\C)CCC=C(C)C)[C@@H](NC(=O)c4ccccc4)c4ccccc4)C(C)=C1C3(C)C)[C@]1(OC(C)=O)CO[C@@H]1C[C@@H]2O
[4]
  Stability: 106.5 nm
[5]
  remaining at 48 h, 2 mg/ml: 93%
[6]
  Stability: 100.8 nm
[7]
  Stability: 462.4 nm
[8]
  Stability: > 2 um
[9]
  Stability: 162.4 nm
[10]
  Stability: 181.7 nm
[11]
  Stability: 723.3 nm
[12]
  Stability: > 2 um
[14]
  inhibition: Active
[15]
  inhibition: Active
[16]
  Activity: Active
[1]
  IC50: 0.06 µM
[2]
  IC50: 0.003 µM
[3]
  IC50: 0.49 µM

## CC(=O)O[C@H]1C(=O)[C@@]2(C)[C@H]([C@H](OC(=O)c3ccccc3)[C@]3(O)C[C@H](OC(=O)[C@H](OC(=O)OCC/C(C)=C/CC/C(C)=C/CC/C=C(\C)CC/C=C(\C)CCC=C(C)C)[C@@H](NC(=O)c4ccccc4)c4ccccc4)C(C)=C1C3(C)C)[C@]1(OC(C)=O)CO[C@@H]1C[C@@H]2O
[4]
  Stability: 181.1 nm
[5]
  remaining at 48 h, 2 mg/ml: 94%
[1]
  IC50: 9.1 µM
[2]
  IC50: 8.7 µM

## CC[C@@]1(OC(=O)CCCSSCCCC(=O)OCCC/C(C)=C/CC/C(C)=C/CC/C=C(\C)CC/C=C(\C)CCC=C(C)C)C(=O)OCc2c1cc1n(c2=O)Cc2cc3ccccc3nc2-1
[4]
  Stability: 210.2 nm
[5]
  remaining at 48 h, 2 mg/ml: 70%
[6]
  Stability: 195.3 nm
[7]
  Stability: 376.4 nm
[8]
  Stability: 224.3 nm
[9]
  Stability: 198.9 nm
[10]
  Stability: 160.3 nm
[11]
  Stability: 250.6 nm
[12]
  Stability: 339.7 nm
[1]
  IC50: 8.6 µM
[2]
  IC50: 0.8 µM
[3]
  IC50: > 5 µM

## CC(C)=CCC/C(C)=C/CC/C(C)=C/CC/C=C(\C)CC/C=C(\C)CCCOC(=O)CCCSSCCCC(=O)O[C@H]1[C@@H](C)CCC[C@H]2O[C@H]2C[C@@H](/C(C)=C/c2csc(C)n2)OC(=O)C[C@H](O)C(C)(C)C(=O)[C@@H]1C
[4]
  Stability: 191.1 nm
[5]
  remaining at 48 h, 2 mg/ml: 58%
[6]
  Stability: 165.1 nm
[7]
  Stability: 197.8 nm
[8]
  Stability: 201.5 nm
[9]
  Stability: 235.5 nm
[10]
  Stability: 207.7 nm
[11]
  Stability: 212.2 nm
[12]
  Stability: 312.9 nm
[14]
  inhibition: Active
[15]
  inhibition: Active
[1]
  IC50: 1.3 µM
[2]
  IC50: 0.5 µM
[3]
  IC50: > 5 µM

## CC(=O)O[C@H]1C(=O)[C@@]2(C)[C@H]([C@H](OC(=O)c3ccccc3)[C@]3(O)C[C@H](OC(=O)[C@H](O)[C@@H](NC(=O)c4ccccc4)c4ccccc4)C(C)=C1C3(C)C)[C@]1(OC(C)=O)CO[C@@H]1C[C@@H]2O [PACLITAXEL]
[14]
  inhibition: Active
[17]
  Activity: Active
[15]
  inhibition: Active
[3]
  IC50: 0.082 µM

## CC(=O)O[C@H]1C(=O)[C@@]2(C)[C@H]([C@H](OC(=O)c3ccccc3)[C@]3(O)C[C@H](OC(=O)[C@H](OC(=O)CCCCCCCCC(=O)OCCC/C(C)=C/CC/C(C)=C/CC/C=C(\C)CC/C=C(\C)CCC=C(C)C)[C@@H](NC(=O)c4ccccc4)c4ccccc4)C(C)=C1C3(C)C)[C@]1(OC(C)=O)CO[C@@H]1C[C@@H]2O
[4]
  Stability: 110.5 nm
[5]
  remaining at 48 h, 2 mg/ml: 95%
[6]
  Stability: 107.9 nm
[7]
  Stability: 391.2 nm
[8]
  Stability: > 2 um
[9]
  Stability: 125.6 nm
[10]
  Stability: 161.4 nm
[11]
  Stability: 635.9 nm
[12]
  Stability: > 2 um
[13]
  Stability: Stable
[1]
  IC50: 1.21 µM
[2]
  IC50: 1.53 µM

## CC[C@@]1(OC(=O)CCCCCCCCC(=O)OCCC/C(C)=C/CC/C(C)=C/CC/C=C(\C)CC/C=C(\C)CCC=C(C)C)C(=O)OCc2c1cc1n(c2=O)Cc2cc3ccccc3nc2-1
[4]
  Stability: 172.4 nm
[5]
  remaining at 48 h, 2 mg/ml: 85%
[6]
  Stability: 160.2 nm
[7]
  Stability: 375.4 nm
[8]
  Stability: 275.9 nm
[9]
  Stability: 201.5 nm
[10]
  Stability: 202.3 nm
[11]
  Stability: 242.9 nm
[12]
  Stability: 461.1 nm
[13]
  Stability: Stable
[1]
  IC50: 10.5 µM
[2]
  IC50: 20.1 µM

## COc1cc([C@@H]2c3cc4c(cc3[C@H](OC(=O)CCCCCCCCC(=O)OCCC/C(C)=C/CC/C(C)=C/CC/C=C(\C)CC/C=C(\C)CCC=C(C)C)[C@H]3COC(=O)[C@H]23)OCO4)cc(OC)c1OC
[4]
  Stability: 210.5 nm
[5]
  remaining at 48 h, 2 mg/ml: 82%
[6]
  Stability: 180.5 nm
[7]
  Stability: 629.2 nm
[8]
  Stability: 287.5 nm
[9]
  Stability: 193.5 nm
[10]
  Stability: 211.3 nm
[11]
  Stability: 315 nm
[12]
  Stability: 720.3 nm
[13]
  Stability: Stable
[1]
  IC50: 106 µM
[2]
  IC50: 111 µM

## COc1cc([C@@H]2c3cc4c(cc3[C@H](O)[C@H]3COC(=O)[C@H]23)OCO4)cc(OC)c1OC [PODOFILOX]
[14]
  inhibition: Active
[15]
  inhibition: Active
[1]
  IC50: 0.0001 µM
[2]
  IC50: 0.0004 µM
[3]
  IC50: 0.059 µM

## C/C(=C\c1csc(C)n1)[C@@H]1C[C@@H]2O[C@@H]2CCC[C@H](C)[C@H](O)[C@@H](C)C(=O)C(C)(C)[C@@H](O)CC(=O)O1 [EPOTHILONE A]
[14]
  inhibition: Active
[17]
  Activity: Active
[15]
  inhibition: Active
[1]
  IC50: 0.0009 µM
[2]
  IC50: 0.0008 µM
[3]
  IC50: > 5 µM

Source: ChEMBL document CHEMBL3351637 (Eur J Med Chem, 2014)
